Reference: ChEMBL document CHEMBL1127299, “Inhibition of peptidylglycine alpha-amidating monooxygenase by N-substituted homocysteine analogs” (J Med Chem, 1994)
Non-standard residues stand in square brackets, D forms with d. Residues, ends and D or L forms follow the SMILES beside them. ξ: configuration not given here. *: point of attachment. Hydrocinnamoyl = O=C(CCc1ccccc1)*; hCys = N[C@@H](CCS)C(=O)O; Nle = CCCC[C@H](N)C(=O)O; Cbz = O=C(OCc1ccccc1)*; Boc = CC(C)(C)OC(=O)*; ξhCys = NC(CCS)C(=O)O; OBn = c1ccc(CO*)cc1

How the values were obtained:
[1] = biological target: T1, Peptidylglycine alpha-amidating monooxygenase (Rattus norvegicus, UniProt P14925); assay: Inhibitory activity against peptidylglycine alpha-amidating monooxygenase (PAM) was determined; type: functional
T1 sequence (P14925 whole entry): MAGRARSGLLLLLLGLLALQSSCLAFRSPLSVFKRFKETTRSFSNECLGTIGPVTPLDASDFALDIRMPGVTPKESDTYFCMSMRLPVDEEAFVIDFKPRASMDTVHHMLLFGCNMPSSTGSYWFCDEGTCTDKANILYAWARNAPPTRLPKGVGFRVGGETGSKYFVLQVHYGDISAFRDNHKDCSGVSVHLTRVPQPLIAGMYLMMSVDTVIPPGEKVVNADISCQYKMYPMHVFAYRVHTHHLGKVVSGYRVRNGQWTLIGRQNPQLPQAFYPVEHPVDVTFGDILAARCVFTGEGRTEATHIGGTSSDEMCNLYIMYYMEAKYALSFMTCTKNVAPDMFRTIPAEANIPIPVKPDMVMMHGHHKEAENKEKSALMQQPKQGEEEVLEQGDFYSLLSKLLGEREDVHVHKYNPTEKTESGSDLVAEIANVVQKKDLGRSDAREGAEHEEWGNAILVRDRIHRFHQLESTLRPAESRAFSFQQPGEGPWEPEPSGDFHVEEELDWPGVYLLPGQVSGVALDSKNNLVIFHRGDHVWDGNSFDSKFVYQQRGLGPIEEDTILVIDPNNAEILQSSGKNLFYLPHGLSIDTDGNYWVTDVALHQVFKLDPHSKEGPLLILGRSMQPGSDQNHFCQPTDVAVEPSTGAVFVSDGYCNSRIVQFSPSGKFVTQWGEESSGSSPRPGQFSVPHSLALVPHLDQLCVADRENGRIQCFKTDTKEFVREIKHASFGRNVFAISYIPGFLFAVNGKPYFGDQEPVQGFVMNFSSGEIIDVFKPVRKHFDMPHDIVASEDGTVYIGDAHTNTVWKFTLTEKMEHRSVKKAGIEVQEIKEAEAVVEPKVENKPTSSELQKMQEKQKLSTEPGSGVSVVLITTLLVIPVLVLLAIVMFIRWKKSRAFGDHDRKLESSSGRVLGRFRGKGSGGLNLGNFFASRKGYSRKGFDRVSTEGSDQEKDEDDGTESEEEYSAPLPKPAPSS
In short: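 Partially purified PAM (DEAE cartridge, then Sephacryl 300 SF), 13.5 μU, preincubated with inhibitor 20 min at room temperature in 150 mM TES pH 7.0 with 0.001% Triton-100. Started with N-dansyl-D-Tyr-Phe-Gly (2.0 μM) plus ascorbate (3 mM), quenched with EDTA. Seven or more concentrations in duplicate, three runs; IC50 by least squares on log dose–response.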

[2] = biological target: T2, Peptidylglycine alpha-amidating monooxygenase (Rattus norvegicus) (UniProt P14925); assay: (§1) Inhibition of PAM on Substance P biosynthesis in the dorsal root ganglion (DRG) cell culture assay; type: functional, tissue-based; set-up: concentration or dose not given beside the values; conditions: concentration not given here
T2 sequence (whole entry): T1 sequence (P14925 whole entry)
In short: (§2)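 Rat primary dorsal root ganglion neurons cultured without ascorbate for six days. On day 6 inhibitor added (10 μM), then ascorbate 500 μM 12 h later, incubated overnight. SP measured by RIA with an antibody selective for SP over SP-Gly. SP-Gly found by treating a duplicate sample with 3.5 μg PAM and taking the difference in SP; percent inhibition.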

[3] = biological target: T2, Peptidylglycine alpha-amidating monooxygenase (Rattus norvegicus); assay: as §1; type: functional, tissue-based; conditions: concentration not given here; in short: as §2

Structure (SMILES)	IC50 [1] [nM]	inhibition [2] [%]	inhibition [3] [%]
CC(C)(C)OC(=O)N[C@@H](Cc1ccccc1)C(=O)N[C@@H](CCS)C(=O)O (Boc-Phe-[hCys]-OH)	53		
CCC(C)CC(=O)N[C@@H](Cc1ccccc1)C(=O)N[C@@H](CCS)C(=O)O (stereo partly specified)	29	10	
CC(C)(C)OC(=O)N[C@H](Cc1ccc(O)cc1)C(=O)N[C@@H](Cc1ccccc1)C(=O)N[C@@H](CO)C(=O)O	> 10000		
O=C(N[C@@H](Cc1ccccc1)C(=O)N[C@@H](CCS)C(=O)O)OCc1ccccc1 (Cbz-Phe-[hCys]-OH)	18	40	
CCCC[C@H](NC(=O)CCc1ccccc1)C(=O)NC(CCS)C(=O)O (stereo partly specified) (Hydrocinnamoyl-[Nle]-[ξhCys]-OH)	23		7
CN(C)c1cccc2c(S(=O)(=O)N[C@H](Cc3ccc(O)cc3)C(=O)N[C@@H](Cc3ccccc3)C(=O)NCC(=O)O)cccc12	4200		
O=C(N[C@@H](Cc1ccccc1)C(=O)NC(CCS)C(=O)O)c1cc2ccccc2[nH]1 (stereo partly specified)	8	42	
C[C@H](NC(=O)[C@H](Cc1ccccc1)NC(=O)[C@@H](Cc1ccc(O)cc1)NC(=O)OC(C)(C)C)C(=O)O	> 10000		
N[C@H](Cc1ccc(O)cc1)C(=O)N[C@@H](Cc1ccccc1)C(=O)NCC(=O)O	> 10000		
CC(C)(C)OC(=O)N[C@H](Cc1ccccc1)C(=O)N[C@@H](Cc1ccccc1)C(=O)N[C@@H](CCS)C(=O)O	39	34	
O=C(O)CNC(=O)[C@H](Cc1ccccc1)NC(=O)[C@@H](Cc1ccc(O)cc1)NC(=O)OCc1ccccc1	3500		
O=C(CCc1ccccc1)N[C@@H](Cc1ccccc1)C(=O)N[C@H](CCS)C(=O)O	610		
CC(C)[C@H](NC(=O)CCc1ccccc1)C(=O)NC(CCS)C(=O)O (stereo partly specified) (Hydrocinnamoyl-Val-[ξhCys]-OH)	160		
O=C(N[C@@H](Cc1ccccc1)C(=O)NC(CCS)C(=O)O)c1ccc2ccccc2c1 (stereo partly specified)	10	67	
O=C(CCc1ccccc1)N[C@@H](Cc1ccccc1)C(=O)N[C@@H](CCS)C(=O)O	10	25	
O=C(CCc1ccccc1)N[C@@H](Cc1ccccc1)C(=O)NC1CCSC1=O (stereo partly specified)	> 10000	37	
O=C(O)CC[C@H](NC(=O)[C@H](Cc1ccccc1)NC(=O)CCc1ccccc1)C(=O)O (Hydrocinnamoyl-Phe-Glu-OH)	> 10000		
O=C(CCc1ccccc1)NC(CCS)C(=O)O (stereo unspecified)	7500		
O=C(CCc1ccccc1)N[C@@H](Cc1ccccc1)C(=O)NC(CCS)C(=O)OCc1ccccc1 (stereo partly specified) (Hydrocinnamoyl-Phe-[ξhCys]-OBn)	> 10000		
CSCC[C@H](NC(=O)CCc1ccccc1)C(=O)NC(CCS)C(=O)O (stereo partly specified)	18		
CC(C)(C)OC(=O)N[C@H](Cc1ccc(O)cc1)C(=O)N[C@@H](Cc1ccccc1)C(=O)NCC(=O)O	4000		
O=C(O)C[C@H](NC(=O)[C@H](Cc1ccccc1)NC(=O)CCc1ccccc1)C(=O)O (Hydrocinnamoyl-Phe-Asp-OH)	> 10000		
CC(C)(C)OC(=O)N[C@H](Cc1ccc(O)cc1)C(=O)N[C@@H](Cc1ccccc1)C(=O)N[C@@H](CS)C(=O)O	340		
O=C(CCc1ccc(Cl)c(Cl)c1)N[C@@H](Cc1ccccc1)C(=O)NC(CCS)C(=O)O (stereo partly specified)	55	37	
O=C(COc1ccccc1)N[C@@H](Cc1ccccc1)C(=O)NC(CCS)C(=O)O (stereo partly specified)	14	22	
O=C(CCc1ccccc1)N[C@@H](Cc1ccccc1)C(=O)NCCCS	1600		
CC(C)C[C@H](NC(=O)CCc1ccccc1)C(=O)NC(CCS)C(=O)O (stereo partly specified) (Hydrocinnamoyl-Leu-[ξhCys]-OH)	300		
O=C(CCc1ccccc1)N[C@@H](Cc1ccccc1)C(=O)NC(CCS)C(=O)O (stereo partly specified)	15	28	
NC(=O)C[C@H](NC(=O)[C@H](Cc1ccccc1)NC(=O)CCc1ccccc1)C(=O)O (Hydrocinnamoyl-Phe-Asn-OH)	> 10000		
O=C(CCc1ccccc1)N[C@@H](Cc1ccccc1)C(=O)N[C@@H](CS)C(=O)O (Hydrocinnamoyl-Phe-Cys-OH)	330		
